# Hits are enriched below; roughly 2.6% of the tested compounds scored in any of these assays.
# Ecoli rRNA inh: inhibitors of bacterial rRNA selective over humanized ribosomes. GFP signal change (wild-type ribosome), % (no concentration beside the values). hit rate 1.6% among 350,000. E. coli WT GFP vs humanized-ribosome RFP mutants, fluorescence, 24 h; hits give low values; DMSO median 0, no signal -100. AID 720706;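 active = significant combined selectivity score with lowered wild-type GFP, culture density cut under 30%, mutant RFP and density less affected; inactive = any of these conditions unmet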
# Xi reactivation: X-chromosome reactivation activator. hit rate 0.055% among 360,000. activation, % at 7.58 µM. XiGFP mouse fibroblasts, % GFP-positive cells imaging, 3 d; cells co-treated with 5-aza-dC sensitizer; scaled so ellipticine positive control = 100%. AID 743238;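 active = mean normalized replicate activation at least 10% and every replicate at or above 10%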;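 also: 0% = median of on-plate neutral control wells and 100% = ellipticine 6 µM median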
#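 System: 68-5-11 XiGFP fibroblast line | Buffer or medium: DMEM containing 5-aza-dC | Compound: Single point | Times: Compounds 3 days, fix/stain 15 min at room temperature | Benchmarks: Positive control ellipticine, 6 µM final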
# SR-BI DiI-HDL act: enhances SR-BI lipid uptake from DiI-HDL; CHO ldlA[mSR-BI] cells, DiI-HDL uptake fluorescence, 3 h; 100 = double the neutral-control signal; activation, % at 12.5 µM; hit rate 0.096% among 320,000; AID 504775;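 active = mean replicate activation of at least 60% and every replicate at or above 60%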;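 also: 0% = median plate neutral-control signal and 100% = twice that signal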
#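 Test system: SR-BI-overexpressing, LDLR-lacking CHO cells. Measured by: DiI fluorescence, bottom read. Medium: Ham's F12 with 0.5% BSA, HEPES 25 mM, pH 7.4. Timing: 3 h uptake period with compound, 37 °C.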
# dFosB act: enhances mouse delta FosB homodimer DNA binding. purified delta FosB, TAMRA-CDK5 oligo fluorescence polarization; percent of positive-control signal above neutral wells. activation, % at 25 µM. hit rate 0.99% among 340,000;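 active = mean activation above about 17%, with every replicate also reaching it, limit read from the data, passing the limit was not always enough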
# Target sequence (P13346 whole entry, looked up): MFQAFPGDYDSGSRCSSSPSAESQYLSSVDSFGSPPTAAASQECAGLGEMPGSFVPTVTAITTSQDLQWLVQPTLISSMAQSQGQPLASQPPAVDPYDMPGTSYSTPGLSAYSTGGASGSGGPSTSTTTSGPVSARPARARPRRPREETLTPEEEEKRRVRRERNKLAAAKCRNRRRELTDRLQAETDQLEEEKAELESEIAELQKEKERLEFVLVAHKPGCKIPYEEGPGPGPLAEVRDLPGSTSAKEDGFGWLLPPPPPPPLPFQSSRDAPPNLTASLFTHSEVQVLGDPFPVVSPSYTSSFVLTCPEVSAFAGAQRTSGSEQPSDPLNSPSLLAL
# PvdQ inh: P. aeruginosa PvdQ acylase inhibition; purified PvdQ acylase, fluorescence plate reader; inhibition, % at 10 µM; hit rate 0.063% among 340,000; AID 488965; in the data active = inhibition above about 30%, passing the limit was not always enough;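 also: 0% = vehicle neutral wells and 100% = reference inhibitor wells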
# SR-BI DiI inh: mouse SR-BI HDL lipid transfer inhibition. inhibition, % at 12.5 µM. ldlA[mSR-BI] CHO cells, DiI-HDL uptake fluorescence, 3 h. Q61009. hit rate 0.96% among 320,000;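 active = mean replicate inhibition of at least 70% and a set share of replicates each scoring 70 or more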;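 also: 0% = median of neutral control wells and 100% = median of positive control wells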
# The depositor's hits bear a star; ? = inconclusive; . = not tested or not shown; ! = a repeat was not active.
SMILES,Ecoli rRNA inh,Xi reactivation,SR-BI DiI-HDL act,dFosB act,PvdQ inh,SR-BI DiI inh
O=C(NCCc1c[nH]c2ccccc12)C(=O)NCC1OCCN1S(=O)(=O)c1ccccc1 (stereo unspecified),5,0,-13,-2,-1,13
Cc1cccc(N=Nc2c(N)n[nH]c2-c2ccc(Cl)cc2)c1,.,.,-71,-6,-11,71*
COc1ccc(C(=O)c2cc3cccc(OC)c3o2)cc1,-18,1,-63,-22,1,63
Cc1sc2nc(CN3CCCC3)nc(N3CCN(S(=O)(=O)c4ccccc4)CC3)c2c1C,.,0,16,42*,-16,-16
COc1cc2c(cc1OC)C(C)N(C(=O)c1sc(-c3cnccn3)nc1C)CC2 (stereo unspecified),-34*,0,.,.,.,.
COc1cccc(/C=C2\Oc3cc(OCC(=O)N4CCCC4)ccc3C2=O)c1OC,-24*,0,-31,-7,1,31
CCN(CC)S(=O)(=O)c1cccc(C(=O)Nc2cc(C)cc(C)c2)c1,.,.,-77,-10,6,77*
CCOc1ccc(C(=O)Nc2cccc3cccnc23)cc1,8,0,-13,-6,-3,13
O=C(COC(=O)c1cc(Br)ccc1O)NNC(=O)c1cccs1,.,3,1,29*,-1,-1
CC(=O)Nc1ccc(NC(=S)NC(=O)C2CC2)cc1,2,0,13,-4,21,-13
Cc1cc(C)nc(N/N=C/c2cc(Br)ccc2O)n1,-37*,2,-37,1,1,37
CCCCC(=O)N1CCN(c2nc3ccc(Br)cc3s2)CC1,-20*,0,4,-7,-9,-4
O=C(CC(NC(=O)OCc1ccccc1)c1nn[nH]n1)OCc1ccccc1 (stereo unspecified),1,0,.,.,.,.
O=C(CN1CCN(S(=O)(=O)c2ccccc2)CC1)Nc1ccc2c(c1)OCO2,.,.,.,2,-17,.
CCOc1ccc(NC(=O)CN(C)C(=O)c2cccnc2Sc2ccc(Cl)cc2)cc1OCC,-16,0,82*,-17,-14,-82
COc1cc(/C=C2\SC(=S)N(C(C(=O)O)c3ccccc3)C2=O)cc(OC)c1OC (stereo unspecified),-26*,0,17,-8,6,-17
COc1ccc(-c2cc(C(F)(F)F)c3c(N)c(C(=O)NCCSC)sc3n2)cc1,21,0,-62,-2,-4,62
C[C@@H]1CN([C@H](C)CO)C(=O)c2cccc(NC(=O)C3CCCCC3)c2O[C@@H]1CN(C)Cc1ccccc1,-3,0,.,.,.,.
Cc1occc1C(=O)N/N=C/C1=C(N2CCOCC2)C(=C/c2ccc(Cl)cc2Cl)/CC1,6,0,-86,-6,-13,86*
CCN(CC)CCNC(=O)C(=O)NCC1OCCN1S(=O)(=O)c1ccc2c(c1)OCCO2 (stereo unspecified),.,0,14,-3,-8,-14
COc1ccccc1/C=C/C(=O)NCC(=O)N/N=C/c1cc(Br)ccc1OC,.,.,-98,1,-12,98*
CCCN(CCC)C(=O)Cn1ccc(=N)c2ccccc21,.,.,1,-2,0,-1
CCOC(=O)[C@]12CCCC=C1N(Cc1ccc3c(c1)OCO3)C(=O)[C@H](CC(=O)NCCCOC)C2,7,0,.,.,.,.
O=C(NN=Cc1ccc(O)cc1)c1ccccc1NS(=O)(=O)c1cccs1,-37*,0,.,-3,-4,1
CCCc1nc(Nc2nc3ccccc3o2)nc(C)c1C(=O)OCC,.,.,-12,-5,12,12
CO[C@H]1CN(C)C(=O)c2ccc(NC(=O)C3CCCCC3)cc2OC[C@H](C)NC[C@@H]1C,-1,?,.,.,.,.
